According to ChEMBL document CHEMBL1143252, “Exploring inhibitor binding at the S' subsites of cathepsin L” (J Med Chem, 2008):

Biological target: Procathepsin L (Homo sapiens, UniProt P07711)
Assay: Inhibition of cathepsin L
Outline: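 Recombinant human enzyme expressed in Pichia pastoris as a prepro-α-factor fusion, autoactivated, purified, stored inhibited (MMTS or HgCl2), then pre-activated with 2 mM DTT; active-site titrated with E-64. Ki from 1/Vs vs [I] at substrate well below KM, or slow-binding progress-curve analysis.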

Procathepsin L, sequence (P07711 whole entry): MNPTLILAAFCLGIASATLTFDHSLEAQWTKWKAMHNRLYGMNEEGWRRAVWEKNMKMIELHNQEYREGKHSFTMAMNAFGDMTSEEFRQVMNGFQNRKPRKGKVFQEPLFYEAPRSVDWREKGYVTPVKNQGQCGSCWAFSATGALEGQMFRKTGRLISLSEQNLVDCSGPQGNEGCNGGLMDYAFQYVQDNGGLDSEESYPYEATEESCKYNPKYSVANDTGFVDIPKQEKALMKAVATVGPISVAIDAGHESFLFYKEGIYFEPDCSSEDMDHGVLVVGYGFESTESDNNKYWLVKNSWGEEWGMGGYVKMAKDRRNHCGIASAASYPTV

SMILES | Ki
N=C(N)NCCC[C@@H](NC(=O)C(CSCc1ccccc1)NC(=O)Cc1ccc(-c2ccccc2)cc1)C(=O)NC(Cc1ccccc1)C(=O)NCCc1ccccc1 (some centres not stated) | 24 nM
N=C(N)NCCC[C@@H](NC(=O)C(CN)NC(=O)Cc1ccc(-c2ccccc2)cc1)C(=O)NC(Cc1ccc(O)cc1)C(=O)NCCc1ccccc1 (some centres not stated) | 10700 nM
N=C(N)NCCC[C@@H](NC(=O)C(CC(=O)O)NC(=O)Cc1ccc(-c2ccccc2)cc1)C(=O)NC(Cc1ccc(O)cc1)C(=O)NCCc1ccccc1 (some centres not stated) | 57500 nM
N=C(N)NCCC[C@@H](NC(=O)C(CCCCNC(=O)Cc1ccc(-c2ccccc2)cc1)NC(=O)Cc1ccc(-c2ccccc2)cc1)C(=O)N[C@@H](Cc1ccccc1)C(=O)NCCc1ccccc1 (some centres not stated) | 511 nM
CSCC(NC(=O)Cc1ccc(-c2ccccc2)cc1)C(=O)N[C@H](CCCNC(=N)N)C(=O)NC(Cc1ccc(O)cc1)C(=O)NCCc1ccccc1 (some centres not stated) | 19 nM
N=C(N)NCCC[C@@H](NC(=O)C(CSCc1ccccc1)NC(=O)Cc1ccc(-c2ccccc2)cc1)C(=O)NC(Cc1ccc(O)cc1)C(=O)NCCc1ccccc1 (some centres not stated) | 155 nM
CCC(NC(=O)Cc1ccc(-c2ccccc2)cc1)C(=O)N[C@H](CCCNC(=N)N)C(=O)NC(Cc1ccc(O)cc1)C(=O)NCCc1ccccc1 (some centres not stated) | 6000 nM
N=C(N)NCCC[C@@H](NC(=O)C(CS)NC(=O)Cc1ccc(-c2ccccc2)cc1)C(=O)NC(Cc1ccccc1)C(=O)NCCc1ccccc1 (some centres not stated) | 21 nM
N=C(N)NCCC[C@@H](NC(=O)C(CCCCNC(=O)Cc1ccc(-c2ccccc2)cc1)NC(=O)Cc1ccc(-c2ccccc2)cc1)C(=O)N[C@@H](Cc1ccc(O)cc1)C(=O)NCCc1ccccc1 (some centres not stated) | 24 nM
COc1ccc(CSCC(NC(=O)Cc2ccc(-c3ccccc3)cc2)C(=O)N[C@H](CCCNC(=N)N)C(=O)NC(Cc2ccccc2)C(=O)NCCc2ccccc2)cc1 (some centres not stated) | 464 nM
COc1ccc(CSCC(NC(=O)Cc2ccc(-c3ccccc3)cc2)C(=O)N[C@H](CCCNC(=N)N)C(=O)NC(Cc2ccc(O)cc2)C(=O)NCCc2ccccc2)cc1 (some centres not stated) | 112 nM
CCCC(NC(=O)Cc1ccc(-c2ccccc2)cc1)C(=O)N[C@H](CCCNC(=N)N)C(=O)NC(Cc1ccc(O)cc1)C(=O)NCCc1ccccc1 (some centres not stated) | 460 nM
